Measured values of several laboratories.
Compare with care: the assays were run in different laboratories.
Cell line: HOP-92
Read-out: cell growth or viability

Compound	technique	concentration	time	quantity	value
COc1ccc(C(=O)/C=C/c2cccnc2)cc1S(N)(=O)=O	SRB	10 µM	–	inhibition	44%
COc1ccc(-c2ccc(-c3ccc(C(=N)N)nc3)s2)cc1Cl	SRB	–	–	GI50	1.63 µM
CCCc1n(Cc2ccc3ccccc3n2)cc[n+]1Cc1ccc2ccccc2n1	SRB	–	–	TGI	3.23 µM
COc1ccc(C(=O)/C=C/c2cccc(Br)c2)cc1S(N)(=O)=O	SRB	–	48 h	GI50	1.8 µM
O=C1NCCc2[nH]c(-c3ccncc3)cc21	–	–	–	IC50	6.4 µM
O=C1Nc2ccccc2C1=NNc1nnc2n1N=C(c1ccccc1)CS2	SRB	10 µM	–	inhibition	36%
COc1cccc(Oc2ccccc2NC(=O)CNC(=O)c2cccc3ccccc23)c1	SRB	–	48 h	GI50	0.204 µM
CCCCc1n(Cc2ccc3ccccc3n2)cc[n+]1Cc1ccc2ccccc2n1	SRB	–	–	TGI	3.36 µM
COc1ccc(-c2ccc(-c3ccc(C(=N)N)nc3)s2)cc1	SRB	–	–	GI50	1.5 µM
O=C1NC(=NCc2cccs2)S/C1=C\c1ccc2ncccc2c1	–	–	–	IC50	6.04 µM
CCc1n(Cc2ccc3ccccc3n2)cc[n+]1Cc1ccc2ccccc2c1	SRB	–	–	TGI	0.671 µM
